Experiment [1] deals with JNK activation in C22A-ZAK-transfected HEK-293T cells. The experiment can be described thus: Western blotting of phospho-JNK. It counts as cell-based, human. The following applies: H2O2 1 mM, 30 min. An outline of the steps: (§1)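 HEK-293T cells stably expressing FLAG-ZAK came from retroviral infection and hygromycin selection. They grew 24 h in DMEM/10% FBS, then were serum-starved 24 h and treated at 37 °C. Cells were sonicated in PBS with protease and phosphatase inhibitors. For blotting, 30 μg soluble lysate went on SDS-PAGE and nitrocellulose, blocked in 5% milk/TBST, with primary antibodies (1:2000, 16 h, 4 °C) and IRDye secondaries (1:10,000, 1 h). Read-out: infrared-scanned phospho-JNK, normalized.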
In general terms: Immunoblotting shows a protein as a band on a membrane.

Experiment [2] relates to JNK activation in WT-ZAK-transfected HEK-293T cells. The experiment can be described thus: Western blotting of phospho-JNK. Type of experiment: cell-based, human. The following applies: H2O2 1 mM, 30 min. An outline of the steps: as §1
The target in experiment [3] is T1, WT-ZAK and C22A-ZAK (Homo sapiens, UniProt Q9NYL2). The experiment can be described thus: gel-based ABPP, HNEyne labelling in living cells. It counts as cell-based. The conditions noted are these: 5 μM HNEyne, 1 hour, 37°C.
T1 sequence (Q9NYL2 1-455 isoform Q9NYL2-2, stated change not applied): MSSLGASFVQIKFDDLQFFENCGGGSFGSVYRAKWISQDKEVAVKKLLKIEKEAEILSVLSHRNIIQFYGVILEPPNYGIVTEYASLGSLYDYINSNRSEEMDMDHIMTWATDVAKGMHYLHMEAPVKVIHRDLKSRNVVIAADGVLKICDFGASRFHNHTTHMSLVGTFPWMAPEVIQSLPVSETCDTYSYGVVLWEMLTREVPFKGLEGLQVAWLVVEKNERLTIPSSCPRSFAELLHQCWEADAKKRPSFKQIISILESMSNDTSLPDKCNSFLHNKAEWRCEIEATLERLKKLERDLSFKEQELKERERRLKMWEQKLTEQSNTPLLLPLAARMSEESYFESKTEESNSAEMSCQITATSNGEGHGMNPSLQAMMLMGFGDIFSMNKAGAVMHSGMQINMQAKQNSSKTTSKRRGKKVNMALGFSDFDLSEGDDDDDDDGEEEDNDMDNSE
Experiment [4] concerns the target T1, WT-ZAK and C22A-ZAK. The experiment can be described thus: gel-based ABPP, HNEyne labelling in proteomes. It counts as binding. The following applies: 10 μM HNEyne, 1 hour, HEK-293T lysate.

Turning to `OO` [H2O2], the “JNK activity after H2O2” value in experiment [1] and in experiment [2] was “stimulated JNK activity” each time.

As for `C#CCCCC(O)C=CC=O` (stereo not shown) [HNEyne], at WT-ZAK and C22A-ZAK [3], the “direct labeling of ZAK by HNEyne in living cells” value is reported as “direct labeling of WT-, but not the C22A-ZAK mutant”. The “direct labeling of ZAK by HNEyne in vitro” value on WT-ZAK and C22A-ZAK [4] was “direct labeling of WT-, but not the C22A-ZAK mutant”.

The values above are taken from publication PMC3901407 (Nature methods, 2013).
